Variants at the floor of the assay were thinned out.

B1: tRNA (parent)
chain: GUUCCGUUGGCGUAAUGGUAACGCGUCUCCCUCCUAAGGAGAAGACUGCGGGUUCGAGUCCCGUACGGAACG

In the data set the parent is B1. The data set can be described thus: yeast fitness relative to wild type (ratio to wild type); higher = fitter; tRNA-Arg(CCU), competitive growth, 37 C, YPD. In short, it runs like this: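 Variants of the tRNA-Arg(CCU) gene were chemically synthesised with a 3% per-site mutation rate across 69 sites and placed at the native genomic locus in Saccharomyces cerevisiae. Six parallel replicates of the pooled strains were competed in YPD at 37°C for 24 hours, and gene amplicons from the start and end populations were read by 100-nucleotide paired-end sequencing. Darwinian fitness relative to wild type was derived from changes in genotype frequencies. Genotypes required ≥ 100 starting reads, and estimates < 0.5 were set to 0.5.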
With GUACCGUUGGCGUAAUGGUAACGCGUCUCCCUCCUAAGGAAAAGACUGCGGGUUCGAGUCCCGUACGGUACG, the yeast fitness was found to be 0.617.
Turning to GUUCCGUGGGCGUAAUGGUAACGCGUCUCCCUCCGAAGGAGAAGACUGCGGGUUCGAGUCCCGUACGGAACG, the yeast fitness was no more than 0.5.
Under GCUCCGUUGGCGAAAUGGUAACGCGUGUCCCUACUAAGGAGAAGACUACGCGUUCGAGUCCCGUACGGAACG stands no more than 0.5; under GUUCCGUUGGCGUAAUGGUAACGAGUCUCCCUCCUUCGGAGAAGACUGCGGGUUCGAGUCCCGUACGGAACG, no more than 0.5.
The figure for GUUCCGUUGGCGUAAUGGUAACGCGUCUCACUCCUAAGGAGAAGACUGCGAACUCAAGUCGCGUACGGAACG is no more than 0.5; for GUUCCGUUGGCGUAAUGGUAACGCGUCUCCCUCCUAUGGUGAAGACUGCGGGUUCGAGUCCCGCACAGAACG it is no more than 0.5.
The figure for GUUCCGUUGGCGUAAUCGUAACGCGUCUCCCUCCUAAGGAGAAGACUGCGGGUUCGAGUCCCGUACGCAACG is 0.614; for GUUCCGUUGGCGUAAUGGUAACGCGUCACCCUCCUAAGGAGAAGACUGUGGGUGCGAGUCCCGUACGGAACG it is no more than 0.5.
Regarding GUUCCGUUGGCGUAAUGGUAACGCGUCUCCCGCCUAAGGAGAAGACGGCGGGUUCGAGUCCCGUACGGAACG, the yeast fitness is no more than 0.5.
Under GUUCGGUUGGGGUAUUGGUAACGCGUCUCCCUCCUAAGGAGAAGACUGCGGGUUAGAGUCCCGUACGGAACG stands no more than 0.5; under GUUCCGUUGGCGUAAUGGUAACGCGUCUUCCUCCUAAGGAGCAGACUGCGGGUUCGAGUCCCGUACCGAACG, 0.505.
Under GUUCUGUUGGCGUAAUGGUAACGCGUCUCCCUCCUAAGGAGAAGACUGCGGGUUCGAGUCCGGUACGGAACG stands 0.702; under GUUCUGGUGGCGUAAUGGUAACGCGUCUCCCUCCUAAGGAGAAGACUGCGGGUUCGUGUCCCGUACGGAACG, no more than 0.5; under GUUCCGUUGGCGUAAUGGCAACGCGUCUCCCUCUUAAGGAGAAGACUGCGGAUUCGAGACCCGUACGGAACG, 0.669.
Under GUUCCGUUGGGGUAAUGGUAACGCGUCUCCCUCCUAAGGGGAAGGCUGCGGAUUCGAGUCCCGUACGGAACG stands 0.577.
For GUUCCGUUGGCGUAAUGGUAACGCGUCUCCCUCCUAAGGAGCAGAGUGCGGGUUCGAGUCCCGUACCGAACG, the yeast fitness was determined as 0.612.
The figure for GUUCCGUUGGCGUAACGGUAACGCGUCUCCCUCCUAAGGAGACGACUGCGGGUUCGAGUCCCGUACGGAACG is 1.01; for GUCCCGUUAGCGUAAUGGCAACGCGUCUCCCUCCUAAGGAGAAGACUGCGGGUUCGAGUCCCGUACGGAACG it is 0.816.
The figure for GUUCCAUUGGAGUAAUGGUAACGCGUCUCCCUCCUAAGGAGAAGACUGCGGGUUCGAGUCCCGUACGGAACG is 0.639.
Under GUUCCGUUGGCGUAAUGGUAACGCGUCUCCCUCCUAAGGAGAACACUGCGGGUUAGAGUCCCGUACGGAACG stands 0.548; under GUUCCGUUGGCGAAAUGGUAACGCGUCUCCCCCCUAAGGCGAAGACUGCGGGUUCGAGUCCCGUACAGAACG, no more than 0.5.
On to GUGCCGUUGGCGUAAUGGUAACGCGUCUCCCUCCUAAGGAGUAGACUGCGGGUUCGAGUCCCGUACGGAACG, for which the yeast fitness stood at 0.758.
The figure for GUUCCCUUGGCGUAAUGGUAACGGGUCUCGCUCCUAAGGAGAAGACUGCGGGUUCGAGUCCCGUACGGAACG is no more than 0.5.
The figure for GUUCCGUUGGCGUAAUGGUAACGCGUCUCCGUCCUAACGAGAUGACUGCGGGUUCGAGUCCGGUACGGAACG is no more than 0.5; for GUUACGUUGGCGUAAUGGUAACGCGUCUCCCUACUAAGGAGAAGACUGCGGGUUCGAGUCCAGUACGGAACG it is 0.668; for GUUCCGUUGGCGUAAUGGUAACGCGUCACCUUCCUAAGGAGAAGACUGCGGGUUCGAGUCCCGUUCGGAACG it is 0.546.
Consider GUUCCGUUGGCGUAAUGGUAAGGCGUCUCCCUCCUAAGGAGAAGACUGCGCGUUCGAAUCCCGUACGGAACG, for which the yeast fitness is no more than 0.5.
GUUCCGUUGGCGUAAUGGGAACGCGUCUCCCUCCUAAGGAGAAGACUGUGGGUUCGAGUCCAGUACGGGACG: the yeast fitness is no more than 0.5.
The figure for GUUCCGUUGGCGUAAUGGUACCACGUCUCCCUCCUACGGAGAAGACUGCGGGUCCGAGUCCCGUGCGGAACG is no more than 0.5; for GGUCCGUUGGCGUAAUGGUAACGCGUCUCCCGCCUAAGGAGAAGACUGCGGGUUCGAGUCCCGUACGGAACG it is 0.68; for GUUCCGUUGGCGUACUGGUAACGCGUCUCCCUCCUAAGGAGAUGACUGCGGGUUCGAGUCCCGUACGGAACG it is 0.653.
The figure for GUUCCGUUGGCGUAAUCGUAACGCGUCUCCCUCCUAAGGAGACGACUGCGGGUUCGAGUCCCGUACGGAACG is 0.734.
The figure for GUUCCGUUGGCGUAAUGGUAAUGCGUCUCUCUCCUAAGGAGAAGACUGCGGGUUGGAGUCCCGUACGGAACG is no more than 0.5; for GUUCCGUUGGCGUAAUGGUAACGCGCCUCCCUCCUAAGAAGAAGACUGCGGGUUCGAGCCCCGUACGGAACG it is 0.604; for GUUCCGUUGGCGUAAUGGUAACGCGUCUCCCUGCUAACGAGAAGACUGCGGGUUAGAGUCCCGUUCGGAACG it is 0.665.
Consider GUUCCGUUGGCGUAAUGGUAACGCGUCUCCUUCCUUAGGAGAAGACUGCGAGUUCGAGUCCCGUACGGAUCG, for which the yeast fitness was 0.693.
The figure for GUUCCGUUGGCGUAAGGGUAACGCGUCUCCCCCCUAAGGAGAAGACUGCGGGUUCGAGUCCCGUACGGAGCG is 0.984; for GUUUCGUUGGCGUAAUGGUAAGGCGUCUCCCUCCUAAGGAGAAGACUGCGGGUUCGAGUCCCGUACAGAACG it is 0.689.

These data come from the RNAGym collection of RNA variant scans (doi:10.1126/science.aae0568).
